# Measured values reported in ChEMBL document CHEMBL4007430, “Synthesis and Cytostatic and Antiviral Profiling of Thieno-Fused 7-Deazapurine Ribonucleosides” (J Med Chem, 2017).
# Key:
# [1] = test system: Hepatitis C virus; test: Anti-HCV activity against Hepatitis C virus genotype 1b infected in human Huh7 replicon cells after 96 hrs by luciferase reporter gene assay; assay type: functional, cell-based, Hepacivirus hominis; conditions: Huh-7, 96 h
# [2] = test system: Hepatitis C virus; test: Anti-HCV activity against Hepatitis C virus genotype 2a infected in human Huh7 replicon cells after 96 hrs by luciferase reporter gene assay; assay type: functional, cell-based, Hepacivirus hominis; conditions: Huh-7, 96 h
# [3] = test system: BJ; test: Cytotoxicity against human BJ cells assessed as cell growth inhibition after 72 hrs by MTS assay; assay type: cell-based
# Method in brief: (§1)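 Cells were exposed to compound for 3 days, then stained with MTS as a quantitative metabolic read-out. IC50 is the concentration that inhibits cell growth by 50%.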
# [4] = test system: MRC5; test: Cytotoxicity against human MRC5 cells assessed as cell growth inhibition after 72 hrs by MTS assay; assay type: cell-based; conditions: MRC5, 72 h; method in brief: as §1
# [5] = Cytotoxicity against mrp-1/mdr-1 overexpressing human CEM-DNR-bulk cells assessed as cell growth inhibition after 72 hrs by MTS assay; assay type: functional, cell-based
# Method in brief: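 Cells were exposed to compound for 3 days, then stained with MTS as a quantitative metabolic read-out.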
# [6] = test system: HCT-116; test: Cytotoxicity against human HCT116 cells assessed as cell growth inhibition after 72 hrs by MTS assay; assay type: functional, cell-based; conditions: HCT-116, 72 h; method in brief: as §1
# [7] = test system: HCT-116; test: Cytotoxicity against p53 deficient human HCT116 cells assessed as cell growth inhibition after 72 hrs by MTS assay; assay type: functional, cell-based; conditions: HCT-116, 72 h; method in brief: as §1
# [8] = test system: K562; test: Cytotoxicity against human K562 cells assessed as cell growth inhibition after 72 hrs by MTS assay; assay type: functional, cell-based; conditions: K562, 72 h; method in brief: as §1
# [9] = Cytotoxicity against human K562-TAX cells assessed as cell growth inhibition after 72 hrs by MTS assay; assay type: functional, cell-based; method in brief: as §1
# [10] = test system: U2OS; test: Cytotoxicity against human U2OS cells assessed as cell growth inhibition after 72 hrs by MTS assay; assay type: functional, cell-based
# [11] = test system: HL-60; test: Cytotoxicity against human HL60 cells assessed as reduction in cell viability after 72 hrs by XTT assay; assay type: functional, cell-based; conditions: HL-60, 72 h
# Method in brief: (§2)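 Cells were incubated with compound for 3 days. Viability was then measured with the XTT tetrazolium assay.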
# [12] = test system: HepG2; test: Cytotoxicity against human HepG2 cells assessed as reduction in cell viability after 72 hrs by XTT assay; assay type: functional, cell-based; conditions: HepG2, 72 h; method in brief: as §2
# [13] = test system: HeLa S3; test: Cytotoxicity against human HeLaS3 cells assessed as reduction in cell viability after 72 hrs by XTT assay; assay type: functional, cell-based; conditions: HeLa S3, 72 h; method in brief: as §2
# [14] = test system: A549; test: Cytotoxicity against human A549 cells assessed as cell growth inhibition after 72 hrs by MTS assay; assay type: functional, cell-based; conditions: A549, 72 h; method in brief: as §1
# [15] = test system: CCRF-CEM; test: Induction of apoptosis in human CCRF-CEM cells assessed as accumulation at subG1 phase at IC50 after 24 hrs by propidium iodide staining-based flow cytometric analysis (reference value: 2.32%); assay type: functional
# [16] = test system: CCRF-CEM; test: Induction of apoptosis in human CCRF-CEM cells assessed as accumulation at subG1 phase at 5 times IC50 after 24 hrs by propidium iodide staining-based flow cytometric analysis (reference value: 2.32%); assay type: functional
# [17] = test system: CCRF-CEM; test: Cell cycle arrest in human CCRF-CEM cells assessed as accumulation at G0/G1 phase at IC50 after 24 hrs by propidium iodide staining-based flow cytometric analysis (reference value: 41.11%); assay type: functional
# [18] = test system: CCRF-CEM; test: Cell cycle arrest in human CCRF-CEM cells assessed as accumulation at G0/G1 phase at 5 times IC50 after 24 hrs by propidium iodide staining-based flow cytometric analysis (reference value: 41.11%); assay type: functional
# [19] = test system: CCRF-CEM; test: Cell cycle arrest in human CCRF-CEM cells assessed as accumulation at S phase at IC50 after 24 hrs by propidium iodide staining-based flow cytometric analysis (reference value: 44.20%); assay type: functional
# [20] = test system: CCRF-CEM; test: Cell cycle arrest in human CCRF-CEM cells assessed as accumulation at S phase at 5 times IC50 after 24 hrs by propidium iodide staining-based flow cytometric analysis (reference value: 44.20%); assay type: functional
# [21] = test system: CCRF-CEM; test: Cell cycle arrest in human CCRF-CEM cells assessed as accumulation at G2/M phase at IC50 after 24 hrs by propidium iodide staining-based flow cytometric analysis (reference value: 14.70%); assay type: functional
# [22] = test system: CCRF-CEM; test: Cell cycle arrest in human CCRF-CEM cells assessed as accumulation at G2/M phase at 5 times IC50 after 24 hrs by propidium iodide staining-based flow cytometric analysis (reference value: 14.70%); assay type: functional
# [23] = test system: CCRF-CEM; test: Inhibition of mitosis in human CCRF-CEM cells assessed as pH3Ser10 positive cells at IC50 after 24 hrs by flow cytometric analysis (reference value: 1.74%); assay type: functional
# [24] = test system: CCRF-CEM; test: Inhibition of mitosis in human CCRF-CEM cells assessed as pH3Ser10 positive cells at 5 times IC50 after 24 hrs by flow cytometric analysis (reference value: 1.74%); assay type: functional
# [25] = test system: CCRF-CEM; test: Inhibition of mitosis in human CCRF-CEM cells assessed as pH3Ser10 positive cells after 24 hrs by flow cytometric analysis; assay type: functional, cell-based
# [26] = test system: CCRF-CEM; test: Inhibition of DNA synthesis in human CCRF-CEM cells assessed as decrease in BrdU incorporation by measuring synthesized DNA levels at IC50 after 24 hrs by propidium iodide staining-based flow cytometric analysis (reference value: 52.66%); assay type: functional
# [27] = test system: CCRF-CEM; test: Inhibition of DNA synthesis in human CCRF-CEM cells assessed as decrease in BrdU incorporation by measuring synthesized DNA levels at 5 times IC50 after 24 hrs by propidium iodide staining-based flow cytometric analysis (reference value: 52.66%); assay type: functional
# [28] = test system: CCRF-CEM; test: Inhibition of RNA synthesis in human CCRF-CEM cells assessed as decrease in BrU incorporation by measuring synthesized RNA levels at IC50 after 24 hrs by propidium iodide staining-based flow cytometric method (reference value: 53.09%); assay type: functional
# [29] = test system: CCRF-CEM; test: Inhibition of RNA synthesis in human CCRF-CEM cells assessed as decrease in BrU incorporation by measuring synthesized RNA levels at 5 times IC50 after 24 hrs by propidium iodide staining-based flow cytometric method (reference value: 53.09%); assay type: functional
# [30] = Drug level in human BJ cells at 1 umol/L measured per 5 x 10^5 cells after 1 hr by UPLC-MS/MS analysis; assay type: ADME, cell-based; conditions: 1 µM
# [31] = Drug level in human HCT116 cells at 1 umol/L measured per 5 x 10^5 cells after 1 hr by UPLC-MS/MS analysis; assay type: ADME, cell-based; conditions: hct-116, 1 h, 1 µM
# [32] = Drug level in human BJ cells at 1 umol/L measured per 5 x 10^5 cells after 3 hrs by UPLC-MS/MS analysis; assay type: ADME, cell-based; conditions: 1 µM
# [33] = Drug level in human HCT116 cells at 1 umol/L measured per 5 x 10^5 cells after 3 hrs by UPLC-MS/MS analysis; assay type: ADME, cell-based; conditions: hct-116, 3 h, 1 µM
# [34] = Drug level in human BJ cells at 10 umol/L measured per 5 x 10^5 cells after 1 hr by UPLC-MS/MS analysis; assay type: ADME, cell-based; conditions: 10 µM
# [35] = Drug level in human HCT116 cells at 10 umol/L measured per 5 x 10^5 cells after 1 hr by UPLC-MS/MS analysis; assay type: ADME, cell-based; conditions: hct-116, 1 h, 10 µM
# [36] = Drug level in human BJ cells at 10 umol/L measured per 5 x 10^5 cells after 3 hrs by UPLC-MS/MS analysis; assay type: ADME, cell-based; conditions: 10 µM
# [37] = Drug level in human HCT116 cells at 10 umol/L measured per 5 x 10^5 cells after 3 hrs by UPLC-MS/MS analysis; assay type: ADME, cell-based; conditions: hct-116, 3 h, 10 µM
# [38] = Cytotoxicity against human HuH7 cells; assay type: cell-based, Huh-7
# [39] = test system: CCRF-CEM; test: Cytotoxicity against human CCRF-CEM cells assessed as cell growth inhibition after 72 hrs by MTS assay
smiles,measurement,setting,value
CSc1ncnc2c1c1sccc1n2[C@@H]1O[C@H](CO)[C@@H](O)[C@H]1O,EC50,[1],0.47 µM
same,EC50,[2],0.34 µM
same,IC50,[3],1.25 µM
same,IC50,[4],9.01 µM
same,IC50,[5],1.46 µM
same,IC50,[6],0.05 µM
same,IC50,[7],0.09 µM
same,IC50,[8],0.35 µM
same,IC50,[9],2.2 µM
same,IC50,[10],0.46 µM
same,IC50,[11],0.51 µM
same,IC50,[12],0.36 µM
same,IC50,[13],0.72 µM
same,IC50,[14],0.66 µM
same,Activity,[15],10.83%
same,Activity,[16],18.15%
same,Activity,[17],44.14%
same,Activity,[18],41.28%
same,Activity,[19],34.12%
same,Activity,[20],38.11%
same,Activity,[21],21.65%
same,Activity,[22],20.61%
same,pH3Ser10+ cells (%),[23],1.92%
same,pH3Ser10+ cells (%),[24],1.03%
same,Activity,[25],Dose-dependent effect
same,BrdU+ cells (%),[26],51.67%
same,BrdU+ cells (%),[27],51.49%
same,BrU+ cells (%),[28],1.46%
same,BrU+ cells (%),[29],0.16%
same,Drug uptake,[30],711.7 pmol
same,Drug uptake,[31],105.4 pmol
same,Drug uptake,[32],1750.5 pmol
same,Drug uptake,[33],602.8 pmol
same,Drug uptake,[34],2298.3 pmol
same,Drug uptake,[35],525.5 pmol
same,Drug uptake,[36],3161.5 pmol
same,Drug uptake,[37],1299 pmol
same,CC50,[38],> 44.4 µM
same,IC50,[39],0.027 µM
